The values below come from ChEMBL document CHEMBL4007381, “Synthesis, X-ray crystal structure and anti-tumor activity of calix[n]arene polyhydroxyamine derivatives” (Eur J Med Chem, 2016).

Molecules are shown by their SMILES. pIC50: −log10 of the molar value. The source made the active and inactive calls. The calls are words filed in the database; no cut-off is given here.

The test system of one assay is A549. Put plainly: Cytotoxicity against human A549 cells assessed as reduction in cell viability at 10 uM measured after 72 hrs by SRB assay relative to control. It is filed as functional. The note with it: A549, 72 h, read-out: GI. In a few lines: (§1)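 Adherent cells were seeded at 1-5 × 10⁴/well and grown 24 h at 37 °C in 5% CO₂. They were treated at a single 10 µM concentration for 72 h in triplicate wells. Read-out was SRB staining after TCA fixation, with dye dissolved in Tris base and OD read at 565 nm. Viability was expressed relative to control.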
Background: Sulforhodamine B stains cellular protein and so reports cell mass.

Assay [1] has as its system MDA-MB-231. Put plainly: Cytotoxicity against human MDA-MB-231 cells assessed as reduction in cell viability at 10 uM measured after 72 hrs by SRB assay relative to control. To be noted: MDA-MB-231, 72 h, read-out: GI. It is filed as functional. In a few lines: as §1
Assay [2] deals with SK-OV-3. Put plainly: Cytotoxicity against human SKOV3 cells assessed as reduction in cell viability at 10 uM measured after 72 hrs by SRB assay relative to control. It is filed as functional. To be noted: SK-OV-3, 72 h, read-out: GI. In a few lines: as §1
For assay [3], the system named is SW1990. Put plainly: Cytotoxicity against human SW1990 cells assessed as reduction in cell viability at 10 uM measured after 72 hrs by SRB assay relative to control. It is filed as functional. To be noted: SW1990, 72 h, read-out: GI. The procedure, abridged: as §1
Assay [4] relates to Raji. Put plainly: Cytotoxicity against human Raji cells assessed as reduction in cell viability at 10 uM measured after 72 hrs by MTT assay relative to control. It is filed as functional. The note with it: read-out: GI. In a few lines:
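Raji suspension cells were seeded at 1-5 × 10⁴/well and grown 24 h. They were treated at 10 µM for 72 h in triplicate wells. Read-out was MTT for 4 h, then solubilization in HCl/isopropanol/SDS overnight and OD at 550 nm, relative to control.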
Background: Tetrazolium assays rely on reduction of a dye to a coloured formazan, in cell work by metabolically active cells.

In assay [5] the test system is HeLa. As to the kind of experiment: Cytotoxicity against human HeLa cells assessed as reduction in cell viability at 10 uM measured after 72 hrs by SRB assay relative to control. The note with it: read-out: GI. It is filed as functional. The procedure, abridged: as §1
Assay [6] has as its system Raji. As to the kind of experiment: Cytotoxicity against human Raji cells assessed as reduction in cell viability measured after 72 hrs by MTT assay. The format is functional, cell-based. In a few lines:
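Raji suspension cells (RPMI 1640, 10% FBS) were seeded at 1-5 × 10⁴/well and grown 24 h at 37 °C in 5% CO₂. They were exposed to 10 concentrations for 72 h in triplicate wells. MTT was added for 4 h, then HCl/isopropanol/SDS was added overnight, and OD was read at 550 nm. Data are means of ≥3 independent experiments, relative to vehicle, with apparent IC50 taken from the dose-response curves.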

Assay [7] deals with SW1990. As to the kind of experiment: Cytotoxicity against human SW1990 cells assessed as reduction in cell viability measured after 72 hrs by SRB assay. To be noted: SW1990, 72 h. The format is functional, cell-based. The procedure, abridged: (§2)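 Adherent cells in log phase were seeded at 1-5 × 10⁴/well and grown 24 h at 37 °C in 5% CO₂. They were exposed to 10 concentrations for 72 h, three wells each, then fixed with TCA and stained with SRB. Bound dye was dissolved in Tris base and read at OD 565 nm. Survival was expressed relative to vehicle (100%). Means came from ≥3 independent experiments, and apparent IC50 was read from the dose-response curves.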

Assay [8] relates to MDA-MB-231. As to the kind of experiment: Cytotoxicity against human MDA-MB-231 cells assessed as reduction in cell viability measured after 72 hrs by SRB assay. The format is functional, cell-based. To be noted: MDA-MB-231, 72 h. In a few lines:
as §2

Assay [9] concerns HeLa. As to the kind of experiment: Cytotoxicity against human HeLa cells assessed as reduction in cell viability measured after 72 hrs by SRB assay. It is filed as functional, cell-based. The procedure, abridged:
as §2

Assay [10] deals with SK-OV-3. Put plainly: Cell cycle arrest in human SKOV3 cells assessed as decrease in accumulation at G2/M phase at 10 uM measured after 48 hrs by propidium iodide staining-based FACS analysis. It is filed as functional. On the technique in general: Flow cytometry measures light scatter and fluorescence of single cells or particles in a stream.
The test system of assay [11] is SK-OV-3. As to the kind of experiment: Cell cycle arrest in human SKOV3 cells assessed as accumulation at G0/G1 phase at 10 uM measured after 48 hrs by propidium iodide staining-based FACS analysis. It is filed as functional.
For assay [12], the system named is SK-OV-3. As to the kind of experiment: Cytotoxicity against human SKOV3 cells assessed as reduction in cell viability measured after 72 hrs by SRB assay. The format is functional, cell-based. The note with it: SK-OV-3, 72 h. In a few lines:
as §2

Assay [13] has as its system SK-OV-3. As to the kind of experiment: Cell cycle arrest in human SKOV3 cells assessed as decrease in accumulation at S phase at 10 uM measured after 48 hrs by propidium iodide staining-based FACS analysis. It is filed as functional.

With `O=C(COc1c2cccc1Cc1cccc(c1OCC(=O)NCCO)Cc1cccc(c1OCC(=O)NCCO)Cc1cccc(c1OCC(=O)NCCO)Cc1cccc(c1OCC(=O)NCCO)Cc1cccc(c1OCC(=O)NCCO)C2)NCCO`, the inhibition of growth at 10 µM in the assay with A549 amounted to 7%; in the assay with MDA-MB-231 [1] it was 4%; in the assay with SK-OV-3 [2] it was 10%; in the assay with SW1990 [3] it was 3%; in the assay on Raji [4], 18%; with HeLa [5], 6%.
Regarding `O=C(COc1c2cccc1Cc1cccc(c1O)Cc1cccc(c1OCC(=O)N(CCO)CCO)Cc1cccc(c1O)C2)N(CCO)CCO`, the inhibition of growth at 10 µM in the assay on A549 worked out at 7%; in the assay with MDA-MB-231 [1] it was 22%; in the assay with SK-OV-3 [2] it was 34%; in the assay on SW1990 [3] it was 4%; in the assay on Raji [4] it was 34%; in the assay on HeLa [5] it was 38%.
Take `O=C(COc1c2cccc1Cc1cccc(c1OCC(=O)N(CCO)CCO)Cc1cccc(c1OCC(=O)N(CCO)CCO)Cc1cccc(c1OCC(=O)N(CCO)CCO)Cc1cccc(c1OCC(=O)N(CCO)CCO)Cc1cccc(c1OCC(=O)N(CCO)CCO)Cc1cccc(c1OCC(=O)N(CCO)CCO)Cc1cccc(c1OCC(=O)N(CCO)CCO)C2)N(CCO)CCO`: the inhibition of growth at 10 µM was 6% in the assay with A549; 13% in the assay with MDA-MB-231 [1]; 25% in the assay with SK-OV-3 [2]; 2% in the assay with SW1990 [3]; 11% in the assay on Raji [4]; 18% with HeLa [5].
As to `CC(C)(C)c1cc2c(OCC(=O)NCCO)c(c1)Cc1cc(C(C)(C)C)cc(c1OCC(=O)NCCO)Cc1cc(C(C)(C)C)cc(c1OCC(=O)NCCO)Cc1cc(C(C)(C)C)cc(c1OCC(=O)NCCO)Cc1cc(C(C)(C)C)cc(c1OCC(=O)NCCO)Cc1cc(C(C)(C)C)cc(c1OCC(=O)NCCO)C2`, the inhibition of growth at 10 µM in the assay with A549 was 7%; in the assay on MDA-MB-231 [1], 12%; in the assay with SK-OV-3 [2] it was 24%; in the assay with SW1990 [3], 4%; with Raji [4], 38%; with HeLa [5], 40%.
In the case of `O=C(COc1c2cccc1Cc1cccc(c1OCC(=O)NCCO)Cc1cccc(c1OCC(=O)NCCO)Cc1cccc(c1OCC(=O)NCCO)Cc1cccc(c1OCC(=O)NCCO)Cc1cccc(c1OCC(=O)NCCO)Cc1cccc(c1OCC(=O)NCCO)Cc1cccc(c1OCC(=O)NCCO)C2)NCCO`, the inhibition of growth at 10 µM in the assay on A549 was 2%; in the assay on MDA-MB-231 [1], 27%; in the assay on SK-OV-3 [2], 1%; in the assay on SW1990 [3], 4%; with Raji [4], 7%; in the assay on HeLa [5], 32%.
For the molecule `O=C(COc1c2cccc1Cc1cccc(c1OCC(=O)N(CCO)CCO)Cc1cccc(c1OCC(=O)N(CCO)CCO)Cc1cccc(c1OCC(=O)N(CCO)CCO)Cc1cccc(c1OCC(=O)N(CCO)CCO)Cc1cccc(c1OCC(=O)N(CCO)CCO)C2)N(CCO)CCO`, the inhibition of growth at 10 µM is 5% with A549; 22% with MDA-MB-231 [1]; 19% in the assay with SK-OV-3 [2]; 0% in the assay on SW1990 [3]; 6% with Raji [4]; 9% with HeLa [5].
On to `CC(C)(C)c1cc2c(O)c(c1)Cc1cc(C(C)(C)C)cc(c1OCC(=O)N(CCO)CCO)Cc1cc(C(C)(C)C)cc(c1O)Cc1cc(C(C)(C)C)cc(c1OCC(=O)N(CCO)CCO)C2`, for which the inhibition of growth at 10 µM was found to be 16% in the assay with A549; 95% in the assay with MDA-MB-231 [1]; 42% with SK-OV-3 [2]; 59% in the assay on SW1990 [3]; 77% in the assay with Raji [4]; 95% with HeLa [5]. The pIC50 in the assay with Raji [6] is 4.95; in the assay on SW1990 [7], 4.95; in the assay on MDA-MB-231 [8], 5.28; with HeLa [9], 5.09.
Consider `CC(C)(C)c1cc2c(OCC(=O)NCCO)c(c1)Cc1cc(C(C)(C)C)cc(c1OCC(=O)NCCO)Cc1cc(C(C)(C)C)cc(c1OCC(=O)NCCO)Cc1cc(C(C)(C)C)cc(c1OCC(=O)NCCO)Cc1cc(C(C)(C)C)cc(c1OCC(=O)NCCO)Cc1cc(C(C)(C)C)cc(c1OCC(=O)NCCO)Cc1cc(C(C)(C)C)cc(c1OCC(=O)NCCO)Cc1cc(C(C)(C)C)cc(c1OCC(=O)NCCO)C2`, for which the inhibition of growth at 10 µM is 8% in the assay on A549; 12% in the assay with MDA-MB-231 [1]; 26% with SK-OV-3 [2]; 5% in the assay on SW1990 [3]; 24% in the assay with Raji [4]; 23% with HeLa [5].
With `CC(C)(C)c1cc2c(OCC(=O)N(CCO)CCO)c(c1)Cc1cc(C(C)(C)C)cc(c1OCC(=O)N(CCO)CCO)Cc1cc(C(C)(C)C)cc(c1OCC(=O)N(CCO)CCO)Cc1cc(C(C)(C)C)cc(c1OCC(=O)N(CCO)CCO)Cc1cc(C(C)(C)C)cc(c1OCC(=O)N(CCO)CCO)Cc1cc(C(C)(C)C)cc(c1OCC(=O)N(CCO)CCO)Cc1cc(C(C)(C)C)cc(c1OCC(=O)N(CCO)CCO)Cc1cc(C(C)(C)C)cc(c1OCC(=O)N(CCO)CCO)C2`, the inhibition of growth at 10 µM in the assay with A549 is 0%; in the assay with MDA-MB-231 [1] it was 11%; with SK-OV-3 [2], 25%; in the assay on SW1990 [3] it was 5%; in the assay with Raji [4] it was 11%; in the assay with HeLa [5], 10%.
`O=C(COc1c2cccc1Cc1cccc(c1O)Cc1cccc(c1OCC(=O)NCCO)Cc1cccc(c1O)C2)NCCO`: the inhibition of growth at 10 µM with A549 is 13%; with MDA-MB-231 [1] it was 57%; in the assay on SK-OV-3 [2] it was 86%; in the assay on SW1990 [3], 10%; with Raji [4], 29%; in the assay on HeLa [5] it was 46%. In addition, the outcome in the assay on SK-OV-3 [10], in the assay with SK-OV-3 [11] and with SK-OV-3 [13] was Active. Besides, the pIC50 in the assay on SK-OV-3 [12] was 5.64; with MDA-MB-231 [8], 5.80.
Consider `CC(C)(C)c1cc2c(OCC(=O)N(CCO)CCO)c(c1)Cc1cc(C(C)(C)C)cc(c1OCC(=O)N(CCO)CCO)Cc1cc(C(C)(C)C)cc(c1OCC(=O)N(CCO)CCO)Cc1cc(C(C)(C)C)cc(c1OCC(=O)N(CCO)CCO)Cc1cc(C(C)(C)C)cc(c1OCC(=O)N(CCO)CCO)Cc1cc(C(C)(C)C)cc(c1OCC(=O)N(CCO)CCO)C2`, for which the inhibition of growth at 10 µM in the assay on A549 worked out at 0%; with MDA-MB-231 [1], 0%; in the assay with SK-OV-3 [2], 26%; in the assay on SW1990 [3], 26%; in the assay with Raji [4], 14%; in the assay on HeLa [5] it was 0%.

Broadly, the pIC50 is −log10 of the IC50, conventionally taken in molar units.
